We go through 20 molecules from ChEMBL document CHEMBL3352368, “Amino derivatives of indolone-N-oxide: preparation and antiplasmodial properties” (Eur J Med Chem, 2014).

The subject of one data set is Plasmodium falciparum. Nature of the data set: Antiplasmodial activity against chloroquine-resistant Plasmodium falciparum FcB1 infected in human RBC assessed as [3H]-hypoxanthine incorporation after 48 hrs by liquid scintillation counting analysis. The format is functional, organism-based. The procedure, abridged: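 FcB1 maintained in RPMI 1640 with L-glutamine, 25 mM HEPES, 10% human serum, group O RBCs, 5% CO2; synchronized by magnetic enrichment then D-sorbitol lysis. Serial dilutions in culture medium; [3H]-hypoxanthine added at 24 h, harvest at 48 h after freeze-thaw. IC50 by linear regression on linear segments of semilog inhibition curves; triplicate, three repeats.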

Data set [1] is described as follows: Cytotoxicity against human MCF7 cells assessed as decrease in cell viability after 48 hrs by XTT assay. In kind it is cell-based. The method, boiled down: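 MCF-7 cells grown as for parasite culture but with 10% fetal calf serum in place of human serum; trypsinized and seeded at 2 × 10^4 cells/well, incubated overnight, then compound added at final 1, 10 and 100 […] mL1. Viability read by XTT reduction after 48 h drug contact; experiments run twice in triplicate.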
(Tetrazolium dyes change colour on reduction, which living cells bring about.)

Data set [2] in a line: Selectivity index, ratio of CC50 for human MCF7 cells to IC50 for chloroquine-resistant Plasmodium falciparum FcB1. The format is functional.
The next data set deals with Plasmodium berghei. As to the kind of experiment: In vivo antimalarial activity against Plasmodium berghei ANKA assessed as inhibition of parasitemia at 30 mg/kg/day. In kind it is functional.
The nature of data set [3]: Half life in human liver microsomes. The format is ADME. For orientation: Liver microsomes are vesicles of endoplasmic reticulum, rich in cytochrome P450 enzymes.

What is called IC50 is the concentration that inhibits the measured activity by half. Regarding `C[C@H]1[C@H](OC(=O)CCC(=O)O)O[C@@H]2O[C@@]3(C)CC[C@H]4[C@H](C)CC[C@@H]1[C@@]24OO3` [SODIUM ARESUNATE], in the data set on Plasmodium falciparum (Plasmodium falciparum, FcB1), the half-maximal inhibitory concentration (IC50) was determined as 0.006 µM.

What is called CC50 is the concentration at which the toxic effect on the cells reaches its halfway point. As to `COc1ccc2c(c1)C(=O)C(c1ccc(N3CCOCC3)cc1)=[N+]2[O-]`, in the data set on Plasmodium falciparum (Plasmodium falciparum, FcB1), the 50% inhibitory concentration (IC50) was 0.0065 µM. Further, the cytotoxic concentration (CC50) at 48 h in data set [1] was > 29.5 µM. In data set [2], the “Ratio CC50/IC50” value is on record as >4538.5.

With `O=C1C(c2ccc(Cl)cc2)=[N+]([O-])c2cccnc21`, the IC50 with Plasmodium falciparum (Plasmodium falciparum, FcB1) was > 2.72 µM.

Regarding `CCOC(=O)c1ccc2c(c1)[N+]([O-])=C(c1ccccc1)C2=O`, in the data set with Plasmodium falciparum (Plasmodium falciparum, FcB1), the IC50 is 0.284 µM. In addition, the CC50 at 48 h in data set [1] is 26.4 µM. Also, the “Ratio CC50/IC50” value in data set [2] came out at 91.9.

As to `Nc1ccc2c(c1)[N+]([O-])=C(CCCN1C(=O)c3ccccc3C1=O)C2=O`, in the data set with Plasmodium falciparum (Plasmodium falciparum, FcB1), the IC50 is 8.3 µM. Moreover, the cytotoxic concentration (CC50) at 48 h in data set [1] was 6.6 µM. Further, in data set [2], the “Ratio CC50/IC50” value is 0.8.

In the case of `Nc1ccc(C2=[N+]([O-])c3ccccc3C2=O)cc1`, the half-maximal inhibitory concentration (IC50) with Plasmodium falciparum (Plasmodium falciparum, FcB1) stood at 0.168 µM. The CC50 at 48 h in data set [1] was determined as 13 µM. In addition, the “Ratio CC50/IC50” value in data set [2] is given as 77.

Turning to `COc1ccc2c(c1)C(=O)C(c1cccnc1)=[N+]2[O-]`, the half-inhibitory concentration (IC50) in the data set with Plasmodium falciparum (Plasmodium falciparum, FcB1) worked out at 0.161 µM. The 50% cytotoxic concentration (CC50) at 48 h in data set [1] came to 17.3 µM. Further, in data set [2], the “Ratio CC50/IC50” value worked out at 107.

As to `O=C1C(c2ccccc2)=[N+]([O-])c2cc([N+](=O)[O-])c(/C=C(\Cl)c3ccccc3)cc21`, in the data set with Plasmodium falciparum (Plasmodium falciparum, FcB1), the IC50 was found to be 0.84 µM. The CC50 at 48 h in data set [1] was 59 µM. Besides, the “Ratio CC50/IC50” value in data set [2] is given as 70.

Consider `COc1ccc2c(c1)C(=O)C(c1ccc(N)cc1)=[N+]2[O-].Cl`, for which, in the data set with Plasmodium falciparum (Plasmodium falciparum, FcB1), the 50% inhibitory concentration (IC50) was < 0.003 µM. For the same molecule, the 50% cytotoxic concentration (CC50) at 48 h in data set [1] was determined as 9.7 µM. In addition, in data set [2], the “Ratio CC50/IC50” value is >3233.

Regarding `COc1ccc2c(c1)[N+]([O-])=C(c1ccc(N)cc1)C2=O`, the IC50 in the data set on Plasmodium falciparum (Plasmodium falciparum, FcB1) was determined as 0.024 µM. Further, the cytotoxic concentration (CC50) at 48 h in data set [1] turned out to be 12.7 µM. The “Ratio CC50/IC50” value in data set [2] was 528.

The term inhibition in vivo denotes the share of the control response that was lost under treatment. Consider `COc1ccc2c(c1)C(=O)C(c1ccc(N(C)C)cc1)=[N+]2[O-]`, for which, in the data set with Plasmodium falciparum, the IC50 was < 0.003 µM. Besides, the “Ratio CC50/IC50” value in data set [2] was >14623. The inhibition in vivo at 30 mg/kg/day with Plasmodium berghei stood at 15.3%.

On to `COc1ccc(C2=[N+]([O-])c3cc(N)ccc3C2=O)cc1`, for which, in the data set on Plasmodium falciparum (Plasmodium falciparum, FcB1), the IC50 was determined as 1.56 µM. In data set [1], the CC50 at 48 h is > 37.3 µM. In data set [2], the “Ratio CC50/IC50” value is recorded as >33.

A word on the half-life: it is the time needed for the level to fall by half in the phase considered. Higher therefore signals slow loss. Regarding `O=C1C(c2ccc(Cl)cc2)=[N+]([O-])c2cc3c(cc21)OCO3`, the inhibition in vivo at 30 mg/kg/day with Plasmodium berghei stood at 62.1%. For the same molecule, in data set [3], the half-life is < 1 min.

For the molecule `COc1ccc2c(c1)C(=O)C(c1ccc(N(C)C)cc1)=[N+]2[O-].Cl`, the concentration for half-maximal inhibition (IC50) in the data set with Plasmodium falciparum was < 0.0003 µM. Moreover, the CC50 at 48 h in data set [1] came to 33.7 µM. Also, in data set [2], the “Ratio CC50/IC50” value is >112333.

In the case of `CN(C)c1ccc(C2=[N+]([O-])c3cc(N)ccc3C2=O)cc1`, the 50% inhibitory concentration (IC50) with Plasmodium falciparum (Plasmodium falciparum, FcB1) was 12.3 µM. Besides, in data set [1], the cytotoxic concentration (CC50) at 48 h was 21.3 µM. In data set [2], the “Ratio CC50/IC50” value came out at 1.8.

On to `O=C1C(c2ccc(Cl)cc2)=[N+]([O-])c2cc[n+]([O-])cc21`, for which, in the data set on Plasmodium falciparum (Plasmodium falciparum, FcB1), the 50% inhibitory concentration (IC50) was > 5.44 µM.

For the molecule `CCCCNc1ccc(C2=[N+]([O-])c3ccc(OC)cc3C2=O)cc1`, in the data set on Plasmodium falciparum (Plasmodium falciparum, FcB1), the IC50 worked out at 0.021 µM. Besides, the half-maximal cytotoxic concentration (CC50) at 48 h in data set [1] was determined as 43.2 µM. In addition, the “Ratio CC50/IC50” value in data set [2] turned out to be 2057.

For `Nc1ccc2c(c1)[N+]([O-])=C(c1ccc(Cl)cc1)C2=O`, the half-inhibitory concentration (IC50) with Plasmodium falciparum (Plasmodium falciparum, FcB1) worked out at 0.183 µM. For the same molecule, in data set [1], the CC50 at 48 h is 11 µM. The “Ratio CC50/IC50” value in data set [2] was determined as 60.

With `COc1ccc2c(c1)C(=O)C(c1ccc(N(C)C)c(C)c1)=[N+]2[O-]`, the half-maximal inhibitory concentration (IC50) with Plasmodium falciparum (Plasmodium falciparum, FcB1) turned out to be 0.04 µM. In data set [1], the half-maximal cytotoxic concentration (CC50) at 48 h turned out to be 35.4 µM. Besides, the “Ratio CC50/IC50” value in data set [2] worked out at 885.

For the molecule `COc1ccc2cc(C3=[N+]([O-])c4cc(N)ccc4C3=O)ccc2c1`, the IC50 in the data set on Plasmodium falciparum (Plasmodium falciparum, FcB1) is 1.32 µM. Moreover, the CC50 at 48 h in data set [1] was found to be 7.8 µM. Also, the “Ratio CC50/IC50” value in data set [2] was 6.
